Compound activity deposited in PubChem BioAssay by several laboratories.
UBC13 inh: human UBC13 polyubiquitination inhibition | UBC13 polyubiquitin chain formation, TR-FRET | inhibition, % at 20 µM | 0.47% of 330,000 active | AID 485273; in the data active means inhibition above about 45%, passing the limit was not always enough; inconclusive means no clear call, values can overlap the other calls
Target sequence (P61088 whole entry, looked up): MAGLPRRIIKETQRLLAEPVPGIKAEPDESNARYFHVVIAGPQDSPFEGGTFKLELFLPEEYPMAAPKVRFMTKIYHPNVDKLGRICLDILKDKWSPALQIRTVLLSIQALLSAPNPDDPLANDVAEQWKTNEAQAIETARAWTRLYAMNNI
iPSC survival up: increases survival of single human iPS cells. hiPSC single-cell survival, ATPlite luminescence; 100% = ROCK inhibitor wells, 0% = DMSO. survival enhancement, % at 20 µM. 0.044% of 360,000 active; in the data active means survival enhancement above about 18%;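 further: cells exposed to compounds for 16 hours before the ATP read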
Granule exo inh: blocks lytic granule exocytosis. TALL-104 LAMP-1 surface exposure, flow cytometry; cells stimulated with thapsigargin and PMA. inhibition, % at 10 µM. 0.66% of 360,000 active;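 active means inhibition above about 55%, limit read from the data; inconclusive means no clear call, values can overlap the other calls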
Apaf1 inhib: human Apaf-1 inhibition. reconstituted apoptosome caspase-3 activity, DEVD-Rh110 fluorescence. inhibition, % at 20 µM. 0.71% of 330,000 active. AID 489030; active means inhibition of at least 40% at 20 µM;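 further: plate controls were DMSO wells for no effect and DEVD-CHO caspase inhibitor wells for full effect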
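System: reconstituted apoptosome with Apaf-1, cytochrome c, caspase-9, procaspase-3, dATP; Signal: Rh110 fluorescence intensity; Schedule: 30 min compound preincubation, 50 min activation, room temperature; Reagent: cytochrome c trigger plus (Z-DEVD)2-Rh110 caspase-3 substrate.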
MPTP inh: inhibitors of mitochondrial permeability transition pore; inhibition, % at 10 µM; 1.4% of 360,000 active; AID 602449; isolated mouse mitochondria, Ca2+ swelling absorbance, 30 min;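 active means inhibition of 50% or more, scaled per plate between neutral and stimulator controls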;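 further: 0% = DMSO wells given calcium and 100% = 1 mM EGTA wells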
MIN6 prolif: MIN6 beta-cell proliferation induction; proliferation, % at 10 µM; MIN6 cells proliferation, ATPlite luminescence, 48 h; cells starved in 0.2% serum; 100% = growth in 10% serum; 0.29% of 330,000 active; AID 2380;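 active means compounds whose signal lies at least 3.5 SD above the mean of all wells on their plate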;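 further: 0% = DMSO-treated cells in low-serum medium and 100% = 10% serum control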
MPTP counter: membrane potential counter-screen of mitochondrial pore inhibitors; shares compounds with MPTP inh; isolated mitochondria, Rhodamine 123 fluorescence; inhibition, % at 10 µM; 78% of 5,000 active; in the data active means inhibition above about 22%;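 further: 0% = DMSO vehicle and 100% = positive control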
MPTP swell DR: dose response confirmation of mitochondrial permeability transition pore inhibitors; shares compounds with MPTP inh; isolated mitochondria swelling, absorbance; IC50, µM; 58% of 780 active; in the data active means IC50 below about 20 µM
MPTP cs DR: active in counter-screen for permeability transition pore inhibitors | shares compounds with MPTP inh | isolated mitochondria counterscreen, fluorescence read-out | IC50, µM | 49% of 780 active | AID 651564; in the data active means IC50 below about 80 µM
* = called active by the depositor; i = inactive; ? = inconclusive; . = no result given. A selection: hits, their analogues and other compounds. The true share with any hit is near 3%.

SMILES	UBC13 inh	iPSC survival up	Granule exo inh	Apaf1 inhib	MPTP inh	MIN6 prolif	MPTP counter	others
O=C(NC1CCCC1)C1CCCN(S(=O)(=O)c2ccc(F)cc2)C1 (stereo not drawn)	4	0	-2	4	-1	-2	.
CCN1CCN(c2ccc(S(=O)(=O)N3CCCCC3)cc2NC(=O)Cc2ccccc2)CC1	2	-1	9	1	-2	-4	.
O=C(Nc1cccc(Cl)c1)NC1(C(=O)NCc2cccs2)CCCCC1	-10	2	-1	-1	81*	-4	74*
CN(C)CCNC(=O)c1cc2c(s1)-c1ccccc1OC2	29	-2	-1	4	60*	-2	-6	MPTP swell DR=14*;MPTP cs DR=>80
O=C(Nc1nnc(SCc2ccc(Cl)cc2)s1)C1CCCO1 (stereo not drawn)	-1	3	0	8	0	2	.
O=C(Cc1nnc(NC(=O)Nc2ccc(Cl)cc2)s1)NCc1ccccc1	-4	2	-1	-2	-1	-1	.
C=C(C)[C@@H]1CC=C(CN2CCC(N3CCC(C(=O)N4CCCC4)CC3)CC2)CC1	6	-1	21	-1	83*	-6	47*
C#CCOCCOCCOCCNc1nc(N2CCN(C(=O)[C@H](CCC(=O)O)n3cc(C(N)[C@H](C)CC)nn3)CC2)nc(N2CCN(C(=O)[C@H](Cc3cc4ccccc4[nH]3)n3cc(C(N)[C@H](C)CC)nn3)CC2)n1 (stereo partly drawn)	7	.	.	-6	.	1	.
Oc1ccc(-c2n[nH]c(C(F)(F)F)c2-c2ccccc2)c(O)c1	7	0	3	4	84*	-5	76*
COc1ccc(C(=O)Oc2c(C)occc2=O)cc1OC	-2	-3	-1	-13	3	1	.
Cn1c2ccccc2c(=O)c2c(=O)n(C3CCCCCC3)c(C3CCCCC3)nc21	.	0	?	.	88*	.	5
O=C(Nc1ccc(F)cc1)Nc1ccc(S(=O)(=O)N2CCCC2)cc1	3	1	-2	2	83*	-1	100*
CCOC(=O)c1ccc(NC(=O)Nc2ccc(OC)c(OC)c2)cc1	-5	7	0	9	65*	-2	69*
Cn1c(SCc2cccc([N+](=O)[O-])c2)nc2c(c1=O)SCC2	9	-1	36	-11	58*	-5	49*
COc1cc(C(CC(=O)Nc2ccccn2)N2Cc3ccccc3C2=O)cc(OC)c1OC (stereo not drawn)	2	1	17	-3	-1	-4	.
Cc1cc(C)c2c(=O)n(CC(=O)N3CCC(N4CCCCC4)CC3)sc2n1	-15	16	-1	2	2	-5	.
Cc1ccccc1CN1CCN(CC(=O)NCCCN2CCN(c3ccc(F)cc3)CC2)C1=O	35	-1	2	15	56*	-1	18
CC(=O)NCCC(=O)Nc1cc(S(=O)(=O)N2CCCCC2)ccc1Oc1ccccc1	-8	0	0	1	0	0	.
Cc1ccc(S(=O)(=O)N(C)C)cc1NC(=S)NC(C)CCC(C)C (stereo not drawn)	1	-1	-2	5	57*	-2	73*
c1ccc(Sc2cccc3ccccc23)c(CNC2=NCCN2)c1	9	-2	2	2	101*	-5	29*
O=C(Cc1csc(NC(=O)Nc2ccc(Cl)cc2)n1)NC1CCCC1	0	0	0	17	94*	-4	81*
CCCCN(C=O)c1c(CC)nc2c(OCC(=O)N3CCOCC3)cccn12	.	0	4	.	-1	.	.
COc1ccc(-c2csc(NC(=O)C3CCN(c4ncnc5sc(C)c(C)c45)CC3)n2)cc1OC	2	0	38	19	88*	-7	65*
COC(=O)Cn1c(CN(C)Cc2ccccc2)nc2c1c(=O)n(C)c(=O)n2C	-8	1	5	-12	5	-2	.
COC(=O)C1CCCCN1C(=O)c1cc(COc2cccc3cnccc23)on1 (stereo not drawn)	4	0	0	1	93*	-7	100*
SMILES	UBC13 inh	iPSC survival up	Granule exo inh	Apaf1 inhib	MPTP inh	MIN6 prolif	MPTP counter	others
CCOC(=O)c1ccc(NC(=O)Oc2cc(C)c(Cl)cc2C(C)C)cc1	7	-1	-7	12	64*	-3	69*
CC1CC(=O)N(CC(=O)Nc2ccc(Br)cc2)c2ccccc2S1(=O)=O (stereo not drawn)	6	4	-7	2	0	4	.
O=C(CCc1ccccc1)NNC(=O)Nc1ccc(Br)cc1	6	0	1	6	40	-1	.
CCc1ccc(C#CC2=CC(=O)CC(C)(C)C2)cc1	.	0	-2	.	0	.	.
Cn1nnnc1SCCNCc1ccccc1OCc1ccc(Cl)cc1	12	2	1	-7	2	-2	.
CC(CNC(=S)Nc1cc(F)cc(F)c1)CSc1ccc(Cl)cc1 (stereo not drawn)	6	0	17	2	97*	-6	89*
COc1cc(C(=O)OCC(=O)N2CCN(C(C)=O)CC2)ccc1OCC(C)C	3	0	-1	-6	-1	-3	.
O=C(N/N=C/c1cn(-c2cccs2)nc1-c1ccccc1)c1ccccc1Br	-7	-2	7	11	2	-6	.
O=C(Nc1ccc(F)cc1F)Nc1csc2ccccc12	14	0	-17	-8	83*	-2	85*
C=CCc1cccc(/C=N/NC(=O)C(=O)Nc2ccc(C)cc2)c1O	-11	1	0	2	-1	-3	.
Cc1ccc(NC(=O)CSc2ncnc3ccccc23)cc1S(=O)(=O)N1CCCCC1	29	-2	6	8	79*	-4	71*
CC1(C)C(=O)OC(c2cc(Br)ccc2O)C(C)(C)C1=O (stereo not drawn)	-5	2	14	-3	82*	-4	89*
CCN(Cc1ccc(Br)s1)C(=O)CSc1nnc(C2CC2)n1C1CC1	.	4	-4	.	2	.	.
O=C1C(=O)c2ccccc2C(O)=C1C1CCC(c2ccc(Cl)cc2)CC1 (stereo not drawn)	-34	3	4	6	102*	-8	93*
CCOC(=O)Nc1cccc(OCC(=O)Nc2ccc3c(c2)CCC3)c1	2	0	0	20	-2	-2	.
CCc1ccccc1NC(=O)Nc1cc(F)ccc1F	6	2	-4	-8	58*	0	88*
COC(=O)c1ccc2c(c1)C(C)(C)C(/C=C/c1ccc(O)cc1)=[N+]2C	-165	2	24	12	86*	-6	-25
Clc1ccc2c(N/N=C/c3ccc(Br)cc3)ccnc2c1	.	-2	37	.	88*	.	74*
